Data from ChEMBL document CHEMBL3085773, “A general method for making peptide therapeutics resistant to serine protease degradation: application to dipeptidyl peptidase IV substrates” (J Med Chem, 2013).
Values belong to the compound of their own block, whether it stands above or below them. Square brackets hold non-standard residues; d marks the D form. Peptide text beside a SMILES is read from it. ξ: configuration not given here. ξTle = CC(C)(C)C(N)C(=O)O

Key:
[1] = target: DPP4 (dipeptidyl peptidase 4) (Sus scrofa, UniProt P22411); assay: Stability of the compound assessed as porcine DPP4-mediated compound degradation measured intact level at 0.1 mM measured at 30 mins by reverse-phase HPLC/MS analysis; format: ADME; settings: pig, read-out: Stability
DPP4 (dipeptidyl peptidase 4), sequence (P22411 whole entry): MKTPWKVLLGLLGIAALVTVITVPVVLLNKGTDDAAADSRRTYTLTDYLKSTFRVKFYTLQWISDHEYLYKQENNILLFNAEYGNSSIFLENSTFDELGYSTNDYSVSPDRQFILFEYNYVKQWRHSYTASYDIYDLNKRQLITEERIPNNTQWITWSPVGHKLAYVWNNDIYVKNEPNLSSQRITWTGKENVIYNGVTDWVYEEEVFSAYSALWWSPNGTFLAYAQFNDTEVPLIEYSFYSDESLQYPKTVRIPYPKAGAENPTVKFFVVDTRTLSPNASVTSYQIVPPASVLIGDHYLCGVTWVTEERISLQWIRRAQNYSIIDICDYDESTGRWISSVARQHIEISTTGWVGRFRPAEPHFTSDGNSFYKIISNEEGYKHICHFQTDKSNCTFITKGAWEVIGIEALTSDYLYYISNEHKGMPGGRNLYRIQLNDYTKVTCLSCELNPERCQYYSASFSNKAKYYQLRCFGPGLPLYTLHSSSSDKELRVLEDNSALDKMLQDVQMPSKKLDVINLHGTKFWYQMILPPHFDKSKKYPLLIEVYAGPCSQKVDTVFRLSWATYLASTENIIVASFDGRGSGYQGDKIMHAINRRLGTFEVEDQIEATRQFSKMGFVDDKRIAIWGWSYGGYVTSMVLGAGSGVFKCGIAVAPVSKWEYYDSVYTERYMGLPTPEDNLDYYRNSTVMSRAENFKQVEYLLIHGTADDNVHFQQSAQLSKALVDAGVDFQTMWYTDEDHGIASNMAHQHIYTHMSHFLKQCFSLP
Method in brief: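 Synthetic hexapeptides (0.1 mM) incubated at 37 °C with 10 mU/mL DPP IV purified from porcine kidney in 50 mM HEPES, 0.14 M NaCl, pH 8.0; intact peptide by HPLC-MS, expressed as percent of time-zero value.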

[2] = target: T1, Dipeptidyl peptidase 4 (Homo sapiens, UniProt P27487); assay: Stability of the compound assessed as recombinant human DPP4-mediated compound degradation at 0.1 mM measured after 24 hrs by reverse-phase HPLC/MS analysis; format: ADME; settings: 100 µM
T1 sequence (P27487 whole entry): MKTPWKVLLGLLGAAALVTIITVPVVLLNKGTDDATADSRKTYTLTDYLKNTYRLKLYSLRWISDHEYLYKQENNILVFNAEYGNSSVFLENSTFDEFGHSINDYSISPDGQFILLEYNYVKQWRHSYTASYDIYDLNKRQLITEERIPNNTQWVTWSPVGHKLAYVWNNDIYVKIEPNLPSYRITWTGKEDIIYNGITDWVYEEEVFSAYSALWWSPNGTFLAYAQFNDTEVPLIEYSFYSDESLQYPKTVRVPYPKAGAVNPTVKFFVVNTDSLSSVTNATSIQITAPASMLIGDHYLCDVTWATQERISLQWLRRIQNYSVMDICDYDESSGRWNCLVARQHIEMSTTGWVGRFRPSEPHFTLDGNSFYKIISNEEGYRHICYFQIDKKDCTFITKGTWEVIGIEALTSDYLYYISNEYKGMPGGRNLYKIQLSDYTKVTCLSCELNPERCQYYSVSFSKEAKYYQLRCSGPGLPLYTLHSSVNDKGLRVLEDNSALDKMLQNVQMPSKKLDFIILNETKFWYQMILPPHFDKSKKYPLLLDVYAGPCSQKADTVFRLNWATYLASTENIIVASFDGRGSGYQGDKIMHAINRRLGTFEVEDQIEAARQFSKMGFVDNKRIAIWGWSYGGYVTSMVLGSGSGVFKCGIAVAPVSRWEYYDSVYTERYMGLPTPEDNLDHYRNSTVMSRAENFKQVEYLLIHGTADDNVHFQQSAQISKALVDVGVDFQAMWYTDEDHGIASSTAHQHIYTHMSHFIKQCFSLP
Method in brief: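 GLP-1 peptides (0.1 mM) incubated at 37 °C with recombinant human DPP IV in 50 mM HEPES, 0.14 M NaCl, pH 8.0, up to 24 h; acid-quenched samples analysed by RP-HPLC-MS for intact peptide.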

[3] = target: T1, Dipeptidyl peptidase 4; assay: Competitive inhibition of human recombinant DPP4 using AP-pNA as substrate preincubated for 30 mins followed by substrate addition measured after 30 mins by spectrophotometric analysis
[4] = target: T2, Trypsin (Sus scrofa, UniProt P00761); assay: Stability of the compound assessed as half life of porcine pancreatic trypsin-mediated compound degradation at 0.1 mM by reverse-phase HPLC/MS analysis; format: ADME; settings: pig
T2 sequence (P00761 whole entry): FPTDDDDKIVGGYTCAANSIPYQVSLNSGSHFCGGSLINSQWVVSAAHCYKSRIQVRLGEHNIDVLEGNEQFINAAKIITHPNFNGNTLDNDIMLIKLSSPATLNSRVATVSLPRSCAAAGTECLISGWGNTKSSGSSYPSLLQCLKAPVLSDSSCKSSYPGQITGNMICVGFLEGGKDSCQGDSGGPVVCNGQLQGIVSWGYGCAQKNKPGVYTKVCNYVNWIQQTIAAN

[5] = target: alpha-lytic protease (alpha-LP) (Lysobacter enzymogenes, UniProt P00778); assay: Stability of the compound assessed as half life of Lysobacter enzymogenes alpha-LP-mediated compound degradation at 0.1 mM by reverse-phase HPLC/MS analysis; format: ADME
alpha-lytic protease (alpha-LP), sequence (P00778 whole entry): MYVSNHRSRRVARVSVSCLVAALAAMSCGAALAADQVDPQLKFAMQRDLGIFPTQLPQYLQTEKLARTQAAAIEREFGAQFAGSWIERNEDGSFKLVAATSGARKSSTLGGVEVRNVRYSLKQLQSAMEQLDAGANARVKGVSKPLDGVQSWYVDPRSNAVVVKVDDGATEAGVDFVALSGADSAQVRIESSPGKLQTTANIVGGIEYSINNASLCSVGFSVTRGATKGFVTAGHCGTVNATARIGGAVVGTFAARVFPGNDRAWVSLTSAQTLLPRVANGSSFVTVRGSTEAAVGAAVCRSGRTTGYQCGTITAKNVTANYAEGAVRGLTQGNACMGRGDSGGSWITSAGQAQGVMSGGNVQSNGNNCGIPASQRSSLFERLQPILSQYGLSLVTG

[6] = target: T2, Trypsin; assay: Stability of the compound assessed as porcine pancreatic trypsin-mediated compound degradation at 0.1 mM after 8 hrs by reverse-phase HPLC/MS analysis; format: ADME; settings: pig, isolated protein, 100 µM

remaining at 0.5 h, 100 µM [1]: < 70%
Compound: CC(C)C[C@H](NC(=O)[C@@H]1CCCN1C(=O)[C@H](C)N)C(=O)N[C@@H](CO)C(=O)N[C@@H](Cc1c[nH]c2ccccc12)C(=O)N[C@@H](CO)C(=O)O (H-APLSWS-OH)

Stability [2]: Stable
Ki [3]: 4.5 µM
Compound: CC(C)[C@H](N)C(=O)N1CCC[C@H]1C(=O)NC(C(=O)N1CCC[C@H]1C(=O)N[C@@H](CCCNC(=N)N)C(N)=O)C(C)(C)C (stereo partly specified) (H-VP[ξTle]PR-NH2)

half-life at 100 µM [4]: 24 min
half-life at 100 µM [5]: 24 min
Compound: CC(C)C[C@H](NC(=O)[C@@H](N)CC(C)C)C(=O)N1CCC[C@H]1C(=O)N[C@@H](CCCNC(=N)N)C(=O)N[C@H](C(=O)N[C@@H](C)C(=O)N[C@@H](CC(N)=O)C(=O)NCC(=O)N[C@@H](CO)C(=O)N[C@@H](CO)C(=O)N[C@@H](Cc1ccccc1)C(=O)N[C@H](C(=O)N[C@H](C(=O)N[C@H](C(=O)O)C(C)C)[C@@H](C)O)C(C)C)C(C)C (H-LLPRVANGSSFVTV-OH)

Stability [6]: Stable
Compound: CC(C)C[C@H](NC(=O)[C@@H](N)CC(C)C)C(=O)N1CCC[C@H]1C(=O)N[C@@H](CCCNC(=N)N)C(=O)NC(C(=O)N[C@@H](C)C(=O)N[C@@H](CC(N)=O)C(=O)NCC(=O)N[C@@H](CO)C(=O)N[C@@H](CO)C(=O)N[C@@H](Cc1ccccc1)C(=O)N[C@H](C(=O)N[C@H](C(=O)N[C@H](C(=O)O)C(C)C)[C@@H](C)O)C(C)C)C(C)(C)C (stereo partly specified) (H-LLPR[ξTle]ANGSSFVTV-OH)
